Test results published in ChEMBL document CHEMBL4673330, “Preparations and antioxidant activities of sesamol and it's derivatives” (Bioorg Med Chem Lett, 2021).

Experiment: Antioxidant activity assessed as hydroxyl radical scavenging rate at 1 g/L relative to control
Type: functional
Procedure, shortened: (§1)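 Hydroxyl radical scavenging was read as absorbance of the reaction solution at 510 nm by a fixed reaction time method. Derivatives were tested at 0.2–1.2 g/L, with sesamol as positive control. Values are means ± SD from at least eight independent experiments, each in triplicate (n = 3), with t-tests (p < 0.05).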

First: O=C(Oc1ccc2c(c1)OCO2)c1c(Cl)cccc1Cl
Second: O=c1oc2ccc3c(c2c2cccc(Cl)c12)OCO3
The Activity of the first is lower: 76.4% for the first, 94.4% for the second.

Work on `O=c1oc2ccc3c(c2c2ccc(Cl)cc12)OCO3` yielded an Activity of 92.6%.

Experiment: Antioxidant activity assessed as superoxide anion radical scavenging rate at 0.2 g/L relative to control
Type: functional
Procedure, shortened: (§2)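 Pyrocatechol autoxidation in weak alkaline medium produces a coloured intermediate and superoxide anion; the intermediate absorbs maximally at 320 nm. Scavenging rate was measured at 0.2–1.2 g/L, with sesamol as positive control. Values are means ± SD from at least eight independent experiments, each in triplicate (n = 3), with t-tests (p < 0.05).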

First: O=C(Oc1ccc2c(c1)OCO2)c1c(Cl)cccc1Cl
Second: O=c1oc2ccc3c(c2c2cccc(Cl)c12)OCO3
The Activity of the first is lower: 13% for the first, 16.3% for the second.

In the case of `O=c1oc2ccc3c(c2c2ccc(Cl)cc12)OCO3`, the Activity was 16.1%.

Experiment: Antioxidant activity assessed as superoxide anion radical scavenging rate at 1 g/L relative to control
Type: functional
Procedure, shortened: as §2

Compared with `O=C(Oc1ccc2c(c1)OCO2)c1c(Cl)cccc1Cl`, `O=c1oc2ccc3c(c2c2cccc(Cl)c12)OCO3` is higher in Activity: 75% for the first, 94.1% for the second.

`O=c1oc2ccc3c(c2c2ccc(Cl)cc12)OCO3` gave an Activity of 92.6%.

Experiment: Antioxidant activity assessed as superoxide anion radical scavenging rate at 0.4 g/L relative to control
Type: functional
Procedure, shortened: as §2

First: O=C(Oc1ccc2c(c1)OCO2)c1c(Cl)cccc1Cl
Second: O=c1oc2ccc3c(c2c2cccc(Cl)c12)OCO3
The Activity of the first is lower: 29.9% for the first, 37.5% for the second.

Work on `O=c1oc2ccc3c(c2c2ccc(Cl)cc12)OCO3` yielded an Activity of 36.9%.

Experiment: Antioxidant activity assessed as superoxide anion radical scavenging rate at 1.2 g/L relative to control
Type: functional
Procedure, shortened: as §2

Going from `O=C(Oc1ccc2c(c1)OCO2)c1c(Cl)cccc1Cl` to `O=c1oc2ccc3c(c2c2cccc(Cl)c12)OCO3`, the Activity rises from 75.8% to 95%.

`O=c1oc2ccc3c(c2c2ccc(Cl)cc12)OCO3` showed an Activity of 93.5%.

Experiment: Antioxidant activity assessed as hydroxyl radical scavenging rate at 0.8 g/L relative to control
Type: functional
Procedure, shortened: as §1

First: O=C(Oc1ccc2c(c1)OCO2)c1c(Cl)cccc1Cl
Second: O=c1oc2ccc3c(c2c2cccc(Cl)c12)OCO3
The Activity of the first is lower: 72.7% for the first, 89.9% for the second.

`O=c1oc2ccc3c(c2c2ccc(Cl)cc12)OCO3` gave an Activity of 88.2%.

Experiment: Antioxidant activity assessed as reduction in lipid peroxidation by measuring antiperoxide-index at 0.2 g/L by thiobarbituric acid method relative to control
Type: functional
Set-up: scale not given: the % may be the effect or the level left
Procedure, shortened: (§3)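 Anti-lipid-peroxidation (antiperoxide index, %) was tested at 0.2–1.2 g/L, with sesamol as positive control. Values are means ± SD from at least eight independent experiments, each in triplicate (n = 3), with t-tests (p < 0.05).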

First: O=C(Oc1ccc2c(c1)OCO2)c1c(Cl)cccc1Cl
Second: O=c1oc2ccc3c(c2c2cccc(Cl)c12)OCO3
The Activity of the first is lower: 14.1% for the first, 16.3% for the second.

With `O=c1oc2ccc3c(c2c2ccc(Cl)cc12)OCO3` the Activity was 16.6%.

Experiment: Antioxidant activity assessed as reduction of potassium ferricyanide trivalent iron into potassium ferrocyanide bivalent iron and ferrous iron by measuring eliminate efficiency at 1.2 g/L relative to control
Type: functional
Set-up: scale not given: the % may be the effect or the level left
Procedure, shortened: (§4)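 Reducing capacity was read as absorbance at 700 nm, where higher absorbance means greater reducing ability. Tested at 0.2–1.2 g/L against sesamol as positive control. Values are means from at least eight independent experiments, each in triplicate (n = 3), with t-tests (p < 0.05).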

Compared with `O=C(Oc1ccc2c(c1)OCO2)c1c(Cl)cccc1Cl`, `O=c1oc2ccc3c(c2c2cccc(Cl)c12)OCO3` is higher in Activity: 84.3% for the first, 96.1% for the second.

In the case of `O=c1oc2ccc3c(c2c2ccc(Cl)cc12)OCO3`, the Activity was 94.3%.

Experiment: Antioxidant activity assessed as reduction of potassium ferricyanide trivalent iron into potassium ferrocyanide bivalent iron and ferrous iron by measuring eliminate efficiency at 0.4 g/L relative to control
Type: functional
Set-up: scale not given: the % may be the effect or the level left
Procedure, shortened: as §4

Compared with `O=C(Oc1ccc2c(c1)OCO2)c1c(Cl)cccc1Cl`, `O=c1oc2ccc3c(c2c2cccc(Cl)c12)OCO3` is higher in Activity: 34.4% for the first, 39.3% for the second.

In the case of `O=c1oc2ccc3c(c2c2ccc(Cl)cc12)OCO3`, the Activity was 38.5%.

Experiment: Antioxidant activity assessed as reduction of potassium ferricyanide trivalent iron into potassium ferrocyanide bivalent iron and ferrous iron by measuring eliminate efficiency at 0.2 g/L relative to control
Type: functional
Set-up: scale not given: the % may be the effect or the level left
Procedure, shortened: as §4

Going from `O=C(Oc1ccc2c(c1)OCO2)c1c(Cl)cccc1Cl` to `O=c1oc2ccc3c(c2c2cccc(Cl)c12)OCO3`, the Activity rises from 14.3% to 16.4%.

In the case of `O=c1oc2ccc3c(c2c2ccc(Cl)cc12)OCO3`, the Activity was 16.1%.

Experiment: Antioxidant activity assessed as superoxide anion radical scavenging rate at 0.6 g/L relative to control
Type: functional
Procedure, shortened: as §2

Compared with `O=C(Oc1ccc2c(c1)OCO2)c1c(Cl)cccc1Cl`, `O=c1oc2ccc3c(c2c2cccc(Cl)c12)OCO3` is higher in Activity: 56.9% for the first, 71.3% for the second.

In the case of `O=c1oc2ccc3c(c2c2ccc(Cl)cc12)OCO3`, the Activity was 70.1%.

Experiment: Antioxidant activity assessed as reduction in lipid peroxidation by measuring antiperoxide-index at 0.6 g/L by thiobarbituric acid method relative to control
Type: functional
Set-up: scale not given: the % may be the effect or the level left
Procedure, shortened: as §3

Compared with `O=C(Oc1ccc2c(c1)OCO2)c1c(Cl)cccc1Cl`, `O=c1oc2ccc3c(c2c2cccc(Cl)c12)OCO3` is higher in Activity: 60.8% for the first, 70.4% for the second.

Compound `O=c1oc2ccc3c(c2c2ccc(Cl)cc12)OCO3` has an Activity of 71.5%.

Experiment: Antioxidant activity assessed as superoxide anion radical scavenging rate at 0.8 g/L relative to control
Type: functional
Procedure, shortened: as §2

Compared with `O=C(Oc1ccc2c(c1)OCO2)c1c(Cl)cccc1Cl`, `O=c1oc2ccc3c(c2c2cccc(Cl)c12)OCO3` is higher in Activity: 68.2% for the first, 85.5% for the second.

For `O=c1oc2ccc3c(c2c2ccc(Cl)cc12)OCO3`, the Activity was 84.2%.

Experiment: Antioxidant activity assessed as reduction of potassium ferricyanide trivalent iron into potassium ferrocyanide bivalent iron and ferrous iron by measuring eliminate efficiency at 1 g/L relative to control
Type: functional
Set-up: scale not given: the % may be the effect or the level left
Procedure, shortened: as §4

Compared with `O=C(Oc1ccc2c(c1)OCO2)c1c(Cl)cccc1Cl`, `O=c1oc2ccc3c(c2c2cccc(Cl)c12)OCO3` is higher in Activity: 83.4% for the first, 95.2% for the second.

For `O=c1oc2ccc3c(c2c2ccc(Cl)cc12)OCO3`, the Activity was 93.4%.

Experiment: Antioxidant activity assessed as hydroxyl radical scavenging rate at 1.2 g/L relative to control
Type: functional
Procedure, shortened: as §1

Compared with `O=C(Oc1ccc2c(c1)OCO2)c1c(Cl)cccc1Cl`, `O=c1oc2ccc3c(c2c2cccc(Cl)c12)OCO3` is higher in Activity: 77.1% for the first, 95.3% for the second.

`O=c1oc2ccc3c(c2c2ccc(Cl)cc12)OCO3` gave an Activity of 93.6%.

Experiment: Antioxidant activity assessed as reduction in lipid peroxidation by measuring antiperoxide-index at 0.4 g/L by thiobarbituric acid method relative to control
Type: functional
Set-up: scale not given: the % may be the effect or the level left
Procedure, shortened: as §3

Compared with `O=C(Oc1ccc2c(c1)OCO2)c1c(Cl)cccc1Cl`, `O=c1oc2ccc3c(c2c2cccc(Cl)c12)OCO3` is higher in Activity: 33.8% for the first, 39.1% for the second.

`O=c1oc2ccc3c(c2c2ccc(Cl)cc12)OCO3` gave an Activity of 39.7%.

Experiment: Antioxidant activity assessed as reduction in lipid peroxidation by measuring antiperoxide-index at 0.8 g/L by thiobarbituric acid method relative to control
Type: functional
Set-up: scale not given: the % may be the effect or the level left
Procedure, shortened: as §3

First: O=C(Oc1ccc2c(c1)OCO2)c1c(Cl)cccc1Cl
Second: O=c1oc2ccc3c(c2c2cccc(Cl)c12)OCO3
The Activity of the first is lower: 72.9% for the first, 84.5% for the second.

With `O=c1oc2ccc3c(c2c2ccc(Cl)cc12)OCO3` the Activity was 85.8%.

Experiment: Antioxidant activity assessed as hydroxyl radical scavenging rate at 0.4 g/L relative to control
Type: functional
Procedure, shortened: as §1

Going from `O=C(Oc1ccc2c(c1)OCO2)c1c(Cl)cccc1Cl` to `O=c1oc2ccc3c(c2c2cccc(Cl)c12)OCO3`, the Activity rises from 32.7% to 40.6%.

Work on `O=c1oc2ccc3c(c2c2ccc(Cl)cc12)OCO3` yielded an Activity of 40.8%.

Experiment: Antioxidant activity assessed as hydroxyl radical scavenging rate at 0.2 g/L relative to control
Type: functional
Procedure, shortened: as §1

First: O=C(Oc1ccc2c(c1)OCO2)c1c(Cl)cccc1Cl
Second: O=c1oc2ccc3c(c2c2cccc(Cl)c12)OCO3
The Activity of the first is lower: 14% for the first, 17.3% for the second.

Compound `O=c1oc2ccc3c(c2c2ccc(Cl)cc12)OCO3` has an Activity of 17%.

Experiment: Antioxidant activity assessed as reduction in lipid peroxidation by measuring antiperoxide-index at 1 g/L by thiobarbituric acid method relative to control
Type: functional
Set-up: scale not given: the % may be the effect or the level left
Procedure, shortened: as §3

Going from `O=C(Oc1ccc2c(c1)OCO2)c1c(Cl)cccc1Cl` to `O=c1oc2ccc3c(c2c2cccc(Cl)c12)OCO3`, the Activity rises from 80.2% to 92.9%.

`O=c1oc2ccc3c(c2c2ccc(Cl)cc12)OCO3` gave an Activity of 94.4%.

Experiment: Antioxidant activity assessed as hydroxyl radical scavenging rate at 0.6 g/L relative to control
Type: functional
Procedure, shortened: as §1

Compared with `O=C(Oc1ccc2c(c1)OCO2)c1c(Cl)cccc1Cl`, `O=c1oc2ccc3c(c2c2cccc(Cl)c12)OCO3` is higher in Activity: 60.6% for the first, 74.9% for the second.

For `O=c1oc2ccc3c(c2c2ccc(Cl)cc12)OCO3`, the Activity was 73.5%.

Experiment: Antioxidant activity assessed as reduction in lipid peroxidation by measuring antiperoxide-index at 1.2 g/L by thiobarbituric acid method relative to control
Type: functional
Set-up: scale not given: the % may be the effect or the level left
Procedure, shortened: as §3

First: O=C(Oc1ccc2c(c1)OCO2)c1c(Cl)cccc1Cl
Second: O=c1oc2ccc3c(c2c2cccc(Cl)c12)OCO3
The Activity of the first is lower: 82.6% for the first, 95.7% for the second.

Work on `O=c1oc2ccc3c(c2c2ccc(Cl)cc12)OCO3` yielded an Activity of 97.2%.

Experiment: Antioxidant activity assessed as reduction of potassium ferricyanide trivalent iron into potassium ferrocyanide bivalent iron and ferrous iron by measuring eliminate efficiency at 0.8 g/L relative to control
Type: functional
Set-up: scale not given: the % may be the effect or the level left
Procedure, shortened: as §4

Compared with `O=C(Oc1ccc2c(c1)OCO2)c1c(Cl)cccc1Cl`, `O=c1oc2ccc3c(c2c2cccc(Cl)c12)OCO3` is higher in Activity: 75.8% for the first, 86.5% for the second.

`O=c1oc2ccc3c(c2c2ccc(Cl)cc12)OCO3` gave an Activity of 84.9%.

Experiment: Antioxidant activity assessed as reduction of potassium ferricyanide trivalent iron into potassium ferrocyanide bivalent iron and ferrous iron by measuring eliminate efficiency at 0.6 g/L relative to control
Type: functional
Set-up: scale not given: the % may be the effect or the level left
Procedure, shortened: as §4

Compared with `O=C(Oc1ccc2c(c1)OCO2)c1c(Cl)cccc1Cl`, `O=c1oc2ccc3c(c2c2cccc(Cl)c12)OCO3` is higher in Activity: 65.4% for the first, 74.6% for the second.

In the case of `O=c1oc2ccc3c(c2c2ccc(Cl)cc12)OCO3`, the Activity was 73.2%.
